# RAD54 branch – inhibitors of human RAD54 branch migration | AID 602329 | inhibition, % at 10.4 µM | Q92698 | RAD54 Holliday junction branch migration, FAM/BHQ fluorescence | 0.14% of 360,000 active;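 active means mean normalized replicate activity at least 40 and at least half of replicates scoring 40 or more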;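 further: 0% = median of neutral control wells and 100% = median of positive control wells; inhibitors cause a drop in the FAM fluorescence signal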
# FN deposit inh – fibronectin deposition inhibition; AH1F fibroblasts, Alexa488-fibronectin deposition fluorescence, overnight; inhibition, % at 12.6 µM; 0.086% of 350,000 active;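 active means mean inhibition across replicates of 30% or more, regardless of how many single replicates reach that level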;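 further: positive control wells lacked labelled fibronectin entirely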
#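 material = AH1F fibroblast monolayer depositing Alexa488-labelled fibronectin into matrix | amount = 10000 AH1F cells/well | buffer or medium = DMEM plus 2% serum, read in PBS | incubation = 1 h cell adhesion before compound, then overnight fibronectin incubation | detection = fluorescence at 485 nm excitation, 525 nm emission | evaluation = percent inhibition as loss of matrix-bound fibronectin fluorescence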
# Glyco luc inh – N-linked glycosylation inhibition | D54 ERlucT glycosylation luciferase reporter, 24 h; percent of 100 nM tunicamycin response | reporter increase, % at 12.5 µM | 0.23% of 360,000 active;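 active means mean luciferase reporter signal, scaled so untreated is 0 and the glycosylation-blocking control 100, at or above a set limit in every replicate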;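 further: luciferase carries N-glycosylation sites so blocking glycosylation raises the light; 0% = median of neutral control wells and 100% = median of 100 nM tunicamycin wells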
# AF4-AF9 inh – inhibitors of human MLL-AF4/AF9 interaction; AlphaScreen, biotin-AF4 peptide binding to FLAG-AF9; inhibition, % at 10 µM; 0.47% of 350,000 active; AID 651704;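 active means every replicate reaching a set inhibition limit, whatever the replicate mean, cut at about 25% in these data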;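 further: 0% = plate neutral control median and 100% = total signal loss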
# Target sequence (P42568 whole entry, looked up): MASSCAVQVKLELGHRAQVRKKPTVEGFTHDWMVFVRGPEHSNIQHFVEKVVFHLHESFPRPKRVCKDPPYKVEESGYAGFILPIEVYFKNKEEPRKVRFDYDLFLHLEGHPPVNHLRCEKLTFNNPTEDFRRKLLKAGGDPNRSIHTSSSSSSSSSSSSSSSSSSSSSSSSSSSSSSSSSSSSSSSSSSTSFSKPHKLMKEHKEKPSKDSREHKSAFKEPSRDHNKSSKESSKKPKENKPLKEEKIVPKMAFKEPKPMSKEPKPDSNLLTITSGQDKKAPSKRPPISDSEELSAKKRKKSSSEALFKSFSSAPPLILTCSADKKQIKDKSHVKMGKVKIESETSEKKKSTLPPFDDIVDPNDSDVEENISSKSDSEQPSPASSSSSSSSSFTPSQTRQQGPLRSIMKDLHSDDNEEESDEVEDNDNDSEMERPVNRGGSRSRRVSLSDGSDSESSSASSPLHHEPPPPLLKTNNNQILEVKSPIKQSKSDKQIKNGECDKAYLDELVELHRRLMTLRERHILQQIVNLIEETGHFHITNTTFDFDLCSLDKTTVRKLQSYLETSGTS
# NSD2 HMT inh – NSD2 (human) methyltransferase inhibition; 0.54% of 310,000 active; AID 743445; inhibition, % at 12.5 µM; NSD2 peptide methylation, AlphaScreen, 120 min; in the data active means inhibition above about 50%
# RAD52 anneal inh – blocks human RAD52 DNA annealing; recombinant RAD52 DNA annealing, FRET fluorescence; 0.46% of 360,000 active; AID 651710; P43351; inhibition, % at 18.7 µM;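 active means every replicate showing at least 50% inhibition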
# RAD52 DNA ctr – counter-screen for RAD52 inhibitors: DNA binding compounds; shares compounds with RAD52 anneal inh; Salmon sperm DNA/acridine orange FP displacement; AC50, µM; 8% of 1,000 active;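 active means fitted half-maximal concentration for signal loss at or below twice the highest dose tested, in every separate run, actives reach about 64 µM in these data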
# * marks the source's active call; other numbers are inactive results; i = inactive; ? = inconclusive; / = no result shown; ! = not confirmed by another sample. The list is not random: actives were taken first. Their share in the collection is about 1.2%.
SMILES,RAD54 branch,FN deposit inh,Glyco luc inh,AF4-AF9 inh,NSD2 HMT inh,RAD52 anneal inh,RAD52 DNA ctr
Cc1noc(C)c1NC(=O)Nc1ccc2c(c1)C(=O)N([C@H](C)CO)C[C@@H](C)[C@H](CN(C)S(=O)(=O)c1ccc(F)cc1)OCCCC[C@H](C)O2,4.5,/,/,2.8,/,12.5,/
CCN1CCN(Cc2ccc(NC(=O)c3cc(NC(=O)c4cnnc5ccccc45)cc(OC)c3)cc2C(F)(F)F)CC1,22.2,5.0,-1.1,22.9,/,70.2*!,i
Cn1c(=Nc2ccc(N3CCOCC3)cc2)ccc2ccccc21,0.8,/,3.6,/,9.8,/,/
CC(C)NC(=O)N1C[C@@H]2C(c3ccc(Br)cc3)[C@H](C1)N2Cc1ccc(F)cc1 (some centres undefined),/,-19.0,/,/,/,/,/
CNC(=O)C[C@H]1CC[C@@H]2[C@H](COc3ccc(NS(=O)(=O)c4ccccc4C)cc3C(=O)N2C)O1,-7.5,-5.8,/,1.0,/,24.1,/
NC1(N2SC(S)=C3CCCC=C32)CCCCC1,/,6.4,/,13.2,14.9,85.6*,i
Cc1ccc(C2C(=O)N(C3CCC(C)CC3)CC(=O)N2C2CCCC2)cc1 (centres undefined),8.9,-3.7,0.8,/,-1.8,/,/
CC/C(=N\O)c1c(O)c2c(n(-c3ccccc3)c1=O)CCCC2,/,-2.1,1.3,-23.7,-1.8,53.8*,i
Cc1cc(C)c2c(=N)c3ccccc3n(CCCCCCCCn3c4ccccc4c(=N)c4c(C)cc(C)nc43)c2n1,/,-6.5,0.4,?,/,67.1*,15.5µM*
NCCNCCNCCN,21.2,9.5,1.5,16.9,/,94.3*,i
CC(C)CN1CN(Cc2ccco2)CNC1=S,7.1,-6.5,0.1,/,-0.4,/,/
COc1cccc(-c2nc(C(=O)NCCCN3CCOCC3)cc3c2[nH]c2ccccc23)c1,27.5,/,-1.8,1.8,/,59.1*,i
NC(=O)[C@@H]1CCCCNc2c(F)cc([N+](=O)[O-])cc2C(=O)N[C@@H](CCCN=C(N)N)C(=O)NCC(=O)N1,9.5,5.5,-0.1,20.4,/,61.4*,i
Cc1ccc(S(=O)(=O)Nc2ccc3c(c2)CC(=O)N([C@@H](C)CO)C[C@H](C)[C@@H](CN(C)Cc2ccc(Cl)c(Cl)c2)O3)cc1,7.5,-13.9,/,0.5,/,-8.9,/
CSC1SCC2C(=O)N(C)C(C(C)C)C(=O)OCC(NC(=O)c3cnc4ccccc4n3)C(=O)NC(C)C(=O)N(C)C1C(=O)N(C)C(C(C)C)C(=O)OCC(NC(=O)c1cnc3ccccc3n1)C(=O)NC(C)C(=O)N2C (centres undefined),/,0.2,-8.9,-2.4,-1.2,72.5*,i
Cc1cc(C)c(CN2CCN(CCCn3cnc(C(=O)Nc4ccc(C)c(C)c4)n3)CC2)c(C)c1,4.6,-8.8,-7.4,11.2,/,55.8*,i
C[C@@H]1CN([C@@H](C)CO)C(=O)Cc2cc(NS(=O)(=O)c3ccccc3)ccc2O[C@H]1CN(C)Cc1ccc(C(F)(F)F)cc1,-2.9,/,/,-4.1,/,9.2,/
Cc1c(C)n(C)c2ccc(C(=O)NCCCN3CCN(C)CC3)cc12,9.7,-2.0,0.1,14.1,25.2,74.2*,i
CN(C)CCCNC(=O)C[C@H]1C[C@H](C(=O)N2CCOCC2)[C@@]2(CCC3CCCC3)c3[nH]c4cc(-c5ccco5)ccc4c3CCN2C1=O,28.7,1.7,-5.2,40.6*,/,51.6*,i
COc1ccc(NC(=O)N(C)C[C@H]2OCCCC[C@H](C)Oc3ccc(NS(=O)(=O)c4ccc(F)cc4)cc3C(=O)N([C@@H](C)CO)C[C@@H]2C)cc1,-1.3,/,/,3.5,/,-0.6,/
COc1ccc(S(=O)(=O)N[C@H]2C=C[C@H](CC(=O)N3CCC(Cc4ccccc4)CC3)O[C@@H]2CO)cc1,-3.2,1.2,/,2.5,/,8.6,/
C[C@@H]1CCCCO[C@H](CN(C)C(=O)Nc2ccc3c(c2)OCO3)[C@H](C)CN([C@@H](C)CO)C(=O)c2cc(NS(=O)(=O)c3cn(C)cn3)ccc2O1,3.9,/,/,-4.2,/,-9.1,/
Cc1cccc(S(=O)(=O)N2C[C@@H]3N[C@H](C2)C3c2ccc(-c3cncnc3)cc2)c1 (some centres undefined),/,-1.7,/,/,/,/,/
C[C@@H]1CN([C@@H](C)CO)C(=O)c2cc(-c3ccccc3)cnc2O[C@@H]1CN(C)C(=O)c1cccc(F)c1,/,18.8,/,/,/,/,/
CC1CCCCN1CC(=O)Nc1ccc(N2CCCCCC2)cc1 (centres undefined),/,-1.6,-3.3,48.5*,29.5,92.5*,i
SMILES,RAD54 branch,FN deposit inh,Glyco luc inh,AF4-AF9 inh,NSD2 HMT inh,RAD52 anneal inh,RAD52 DNA ctr
CCCNC(=O)Nc1ccc2c(c1)OC[C@H](C)N(C(=O)C1CC1)C[C@@H](C)[C@@H](OC)CN(C)C2=O,10.3,-8.3,/,-11.4,/,15.1,/
CCCNC(=O)c1ccc(CN2CCc3ccccc3C2)cc1,1.9,/,2.7,/,-0.5,/,/
CCN1CCN(Cc2ccc(NC(=O)c3ccc(C)c(NC(=O)c4cccc5[nH]ccc45)c3)cc2C(F)(F)F)CC1,7.5,-1.0,-15.6,13.4,/,89.4*!,i
CCCCCCCCCCCCCCCC[n+]1ccccc1,55.2*,29.0,-11.5,-3.4,12.5,92.8*,?
CCc1cc(C(=O)Nc2cc(S(=O)(=O)N(CC)CC)ccc2N2CCN(C)CC2)sc1C,-1.0,-2.4,0.3,-3.8,12.3,89.3*,i
CC(=O)c1ccc(N=Nc2ccc(N(C)C)cc2)cc1,-1.8,-5.4,-20.3,4.3,0.4,7.3,/
NC(=O)C[C@H]1NC(=O)[C@H](CCC(=O)O)NC(=O)c2cc([N+](=O)[O-])cc(I)c2NCCC[C@@H](C(N)=O)NC1=O,-7.7,4.2,2.6,/,/,/,/
CCN1CCN(Cc2ccc(NC(=O)c3cc(NC(=O)c4cncc(-c5ccc(C#N)cc5)c4)cc(OC)c3)cc2C(F)(F)F)CC1,5.4,10.3,-22.0,4.6,/,86.8*,i
CCCNC(=O)N1CC2(CN(S(=O)(=O)c3ccccc3)C2)c2c(n(C)c3cc(OC)ccc23)[C@@H]1CO,/,/,/,-1.4,/,0.8,/
CCCCc1nc2sc3c(SCCN(C)C)ncnc3c2c2c1CCC2,/,-3.8,-7.8,15.4,6.4,59.5*,i
O=C(CN1CCOCC1)NCC[C@@H]1CC[C@@H](NC(=O)c2ccc3c(c2)OCO3)[C@H](CO)O1,-2.8,-12.8,/,1.4,/,-1.3,/
CNC(=O)C1=C(C)Nc2nc3ccccc3n2C1c1ccc(F)cc1 (centres undefined),0.3,-12.8,1.5,-36.6,-2.6,-3.2,/
CCOC(=O)CCCCC(=O)c1[nH]c(=O)[nH]c1C[n+]1ccc(C)cc1,-3.3,-8.4,2.6,7.8,1.1,-0.8,/
CN(C)CCCn1c2c3ccccc3ccc2c2oc(=O)c3ccccc3c21,/,2.3,1.1,-16.0,-1.0,63.8*,i
C[C@@H]1NC(=O)[C@H](CCC(N)=O)NC(=O)c2cc([N+](=O)[O-])cc(I)c2NCCC[C@@H](C(N)=O)NC1=O,-4.6,1.8,-0.7,-3.6,/,-4.6,/
CCN(CC)CCOC(=O)c1ccc(N/C=C(/C#N)c2nc(-c3ccc(OC)c(OC)c3)cs2)cc1,/,-2.5,-3.5,5.7,0.1,70.3*,i
CN(C)CCCn1c(=S)[nH]c2sc3c(c2c1=O)CCCC3,10.5,-2.9,-1.5,9.2,/,97.2*,i

# Source: PubChem BioAssay (Broad Institute)
